For 1 compound, Activity and EC50 results are on record in ChEMBL document CHEMBL4354866, “TREK Channel Family Activator with a Well-Defined Structure-Activation Relationship for Pain and Neurogenic Inflammation” (J Med Chem, 2020).

Each structure is given as a SMILES string. Calls of active or inactive are those of the source.

In assay [1] the test system is Mus musculus. Nature of the assay: Analgesic activity in CFA-induced mouse model of chronic inflammatory pain assessed as reduction in mechanical allodynia at 5 mg/kg, ip measured up to 90 mins by von frey test. In kind it is functional, organism-based. Put shortly:
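CFA (20 μl s.c.) injected into the left hindpaw of mice; compound given i.p. in DMSO/Tween 80/saline vehicle. Mice acclimated 3 days on a wire-mesh floor; mechanical threshold measured with von Frey filaments applied in ascending order.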

Assay [2] deals with Mus musculus. Put plainly: Analgesic activity in mouse model of spared nerve injury assessed as reduction in number of hind paw lifting at 5 mg/kg, ip incubated for 30 mins measured within 5 mins by spontaneous pain test. In kind it is functional, organism-based. Put shortly: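 SNI mice, day 7, acclimated 3 days on a wire-mesh floor. Compound 5 mg/kg i.p. Starting 30 min after injection, mice were videotaped for 5 min and left hindpaw flinches counted blind; n = 7.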

Assay [3] deals with Potassium channel subfamily K member 2 (Homo sapiens, UniProt O95069, F149A). Put plainly: Activation of recombinant human TREK1 F149A mutant expressed in HEK293T cells assessed as increase in K+ current amplitude by whole cell voltage clamp electrophysiological analysis. The class given is cell-based. In short, it runs like this: (§1)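 Transiently transfected HEK-293T cells, whole-cell voltage clamp. Held at -60 mV, 500-ms ramp -120 to +60 mV. Pipette (mM) 140 KCl, 5 EGTA, 10 HEPES, pH 7.4; external 145 NaCl, 4 KCl, pH 7.3. Compound diluted from 10 mM DMSO stock and applied extracellularly. Current increase over control fitted to concentration–response curves for EC50.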

Assay [4] has as its target Potassium channel subfamily K member 9 (Homo sapiens) (UniProt Q9NPC2). Nature of the assay: Activation of recombinant human TASK3 expressed in HEK293T cells assessed as increase in K+ current amplitude at 10 uM by whole cell voltage clamp electrophysiological analysis. In kind it is cell-based. Put shortly: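 HEK-293T cells transiently transfected with the human K2P channel. Whole-cell clamp at -60 mV, 500-ms ramp -120 to +60 mV. Pipette 140 KCl (pH 7.4), external 145 NaCl/4 KCl (pH 7.3). Compound 10 μM, diluted from 10 mM DMSO stock into external solution.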

Assay [5] addresses T1, Potassium channel subfamily K member 2 (Homo sapiens) (UniProt O95069).
T1 sequence (whole entry): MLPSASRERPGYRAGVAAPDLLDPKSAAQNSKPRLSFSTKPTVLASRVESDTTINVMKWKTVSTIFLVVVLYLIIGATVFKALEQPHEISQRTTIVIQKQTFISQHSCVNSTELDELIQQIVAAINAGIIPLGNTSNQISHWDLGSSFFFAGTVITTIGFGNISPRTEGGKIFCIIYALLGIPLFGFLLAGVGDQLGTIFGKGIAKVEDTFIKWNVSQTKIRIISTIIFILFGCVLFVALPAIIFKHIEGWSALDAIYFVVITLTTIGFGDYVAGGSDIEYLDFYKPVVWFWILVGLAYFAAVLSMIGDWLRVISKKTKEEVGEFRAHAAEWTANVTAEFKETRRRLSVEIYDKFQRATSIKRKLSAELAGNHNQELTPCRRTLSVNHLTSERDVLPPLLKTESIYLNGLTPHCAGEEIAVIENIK
Put plainly: Activation of recombinant human TREK1 expressed in HEK293T cells assessed as change in single channel conductance by inside-out patch electrophysiological analysis. The class given is cell-based. Put shortly:
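Inside-out patches from HEK-293T cells expressing human TREK-1 (pEGFP-N1), 10 μM compound. Conductance taken as first open-state amplitude over voltage at -60 or +60 mV.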

The target of assay [6] is T1, Potassium channel subfamily K member 2 (Homo sapiens). Nature of the assay: Activation of recombinant human TREK1 expressed in HEK293T cells assessed as increase in probability of open channel by outside-out patch electrophysiological analysis. In kind it is cell-based. Put shortly: (§2)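 Outside-out patches from HEK-293T cells transfected with human TREK-1 (pEGFP-N1). Pipettes 7–15 MΩ. Open probability measured at -60 and +60 mV. Conductance taken as first open-state current amplitude divided by voltage at ±60 mV.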

The test system of assay [7] is Mus musculus. Put plainly: Analgesic activity in cerulein-induced mouse model of acute pancreatitis assessed as reduction in pancreatic edema at 10 mg/kg, ip administered at 2 hrs interval for 10 hrs starting from post-first cerulein challenge and measured 12 hrs post-first cerulein challenge by H and E staining based histopathological analysis. The class given is functional, organism-based. Put shortly: (§3)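 Cerulein pancreatitis: 7 hourly i.p. injections of 50 µg/kg; 10 mg/kg compound i.p. at 2, 4, 6, 8 and 10 h. Mice killed at 12 h and pancreas harvested for MPO activity and H&E histology. Ten random fields per slide scored blind by two observers for edema, inflammatory infiltration and acinar necrosis; n = 6.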

Assay [8] concerns Mus musculus. Put plainly: Analgesic activity in cerulein-induced mouse model of acute pancreatitis assessed as reduction in pancreatic necrosis at 10 mg/kg, ip administered at 2 hrs interval for 10 hrs starting from post-first cerulein challenge and measured 12 hrs post-first cerulein challenge by H and E staining based histopathological analysis. The class given is functional, organism-based. Put shortly: as §3

Assay [9] relates to Mus musculus. Put plainly: Analgesic activity in cerulein-induced mouse model of acute pancreatitis assessed as reduction in myeloperoxidase activity at 10 mg/kg, ip administered at 2 hrs interval for 10 hrs starting from post-first cerulein challenge and measured 12 hrs post-first cerulein challenge. In kind it is functional, organism-based. In short, it runs like this:
as §3

Assay [10] concerns Mus musculus. Nature of the assay: Analgesic activity in mouse assessed as increase in tail flick latency time at 5 mg/kg, ip at 5 to 52 degC by tail immersion test. In kind it is functional, organism-based. In short, it runs like this: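 Male BALB/c or C57BL/6 mice, 6–8 weeks, acclimated in a holder 15 min/day for 3 days. Distal 3 cm of tail immersed at 5, 20, 40, 46 or 52 °C; flick latency recorded, cut-off 15 s. Compound i.p. in 5% DMSO/5% Tween 80/90% saline (1.25–10 mg/kg at 52 °C; 5 mg/kg across temperatures).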
Background: Hot-plate and tail-flick tests time the reaction to a heat stimulus.

For assay [11], the target named is Potassium channel subfamily K member 2 (Homo sapiens, UniProt O95069, I293A). Put plainly: Activation of recombinant human TREK1 I293A mutant expressed in HEK293T cells assessed as increase in K+ current amplitude by whole cell voltage clamp electrophysiological analysis. The class given is cell-based. Put shortly:
as §1

Assay [12] has as its target T1, Potassium channel subfamily K member 2 (Homo sapiens). Nature of the assay: Activation of recombinant human TREK1 expressed in HEK293T cells assessed as change in single channel conductance by outside-out patch electrophysiological analysis. In kind it is cell-based. In short, it runs like this: as §2
Assay [13] has as its target T2, Potassium channel subfamily K member 4 (Homo sapiens, UniProt Q9NYG8).
T2 sequence (Q9NYG8 whole entry): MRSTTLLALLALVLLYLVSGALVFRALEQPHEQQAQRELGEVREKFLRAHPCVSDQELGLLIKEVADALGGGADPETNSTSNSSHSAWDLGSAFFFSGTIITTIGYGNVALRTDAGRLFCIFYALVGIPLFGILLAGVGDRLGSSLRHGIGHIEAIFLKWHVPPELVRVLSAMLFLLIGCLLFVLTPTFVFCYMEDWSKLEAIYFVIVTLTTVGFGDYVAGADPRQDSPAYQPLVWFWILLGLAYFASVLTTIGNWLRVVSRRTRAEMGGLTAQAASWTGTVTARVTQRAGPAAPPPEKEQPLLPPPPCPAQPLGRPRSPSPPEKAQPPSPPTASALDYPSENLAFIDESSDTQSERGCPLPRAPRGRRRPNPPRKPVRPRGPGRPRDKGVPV
Put plainly: Activation of recombinant human TRAAK expressed in HEK293T cells assessed as increase in K+ current amplitude by whole cell voltage clamp electrophysiological analysis. The class given is cell-based. In short, it runs like this: as §1

Sequence of Potassium channel subfamily K member 2 (Homo sapiens, UniProt O95069, I293A) (O95069 whole entry I293A): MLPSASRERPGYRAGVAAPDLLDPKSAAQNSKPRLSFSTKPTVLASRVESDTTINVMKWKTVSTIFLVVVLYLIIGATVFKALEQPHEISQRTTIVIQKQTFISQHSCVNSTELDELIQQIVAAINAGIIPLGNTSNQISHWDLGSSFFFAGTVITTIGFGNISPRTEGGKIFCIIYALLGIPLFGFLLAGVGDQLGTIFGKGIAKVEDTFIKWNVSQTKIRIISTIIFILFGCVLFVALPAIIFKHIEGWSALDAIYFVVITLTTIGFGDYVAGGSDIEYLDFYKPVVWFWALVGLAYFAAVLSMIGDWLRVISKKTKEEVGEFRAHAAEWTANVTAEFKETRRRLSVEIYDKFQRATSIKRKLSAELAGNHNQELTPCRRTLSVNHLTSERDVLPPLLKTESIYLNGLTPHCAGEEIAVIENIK
Sequence of Potassium channel subfamily K member 2 (Homo sapiens, UniProt O95069, F149A) (O95069 whole entry F149A): as the sequence (O95069 whole entry I293A) above, with F149A, A293I counted along it
Sequence of Potassium channel subfamily K member 9 (Homo sapiens) (Q9NPC2 whole entry): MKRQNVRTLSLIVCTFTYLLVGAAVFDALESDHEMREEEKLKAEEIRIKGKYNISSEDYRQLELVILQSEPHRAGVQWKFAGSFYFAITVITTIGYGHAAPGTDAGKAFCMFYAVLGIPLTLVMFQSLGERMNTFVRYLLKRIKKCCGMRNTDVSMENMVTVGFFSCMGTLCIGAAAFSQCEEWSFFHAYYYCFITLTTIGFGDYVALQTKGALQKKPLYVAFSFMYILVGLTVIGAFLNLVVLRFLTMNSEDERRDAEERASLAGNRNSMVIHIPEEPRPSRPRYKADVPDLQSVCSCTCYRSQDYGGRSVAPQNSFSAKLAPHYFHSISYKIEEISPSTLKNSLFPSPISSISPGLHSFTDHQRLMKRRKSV

One may read the EC50 as the concentration at which the effect is half-maximal. For `Cc1ccc2nc(-c3ccc(NC(=O)[C@@H]4CC[C@H](C(=O)O)C4)cc3)sc2c1`, the outcome in [1], in assay [2], in [4], in [6], in [7] and in assay [8] was Active. For the same compound, the outcome in assay [9] and in [10] was Active. Further, the EC50 in [3] was 22.4 µM; in assay [11] it was 7.98 µM; in assay [13], 15.3 µM. The outcome in [5] and in assay [12] was inactive.
